Data: publication PMC10132129 (RSC Advances, 2023)
Counter-ions that a name gives are not always drawn. Marks after values point to notes of the source that are not given here.

Columns and labels:
human PDE5A = human PDE5A (Homo sapiens, UniProt O76074); test: In vitro PDE5 inhibitory activity; type: biochemical; conditions: read-out: % Inhibition of PDE5
[1] = test system: streptozotocin-induced diabetic male rats; test: Histopathological examination of testes; type: in vivo, albino rats; conditions: 9 weeks
Summary of the method: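 Testes from 9-week-dosed diabetic rats fixed in 10% formalin, paraffin-embedded, cut at 5 μm and H&E-stained; examined at ×400. Tubule diameter and epithelial height measured on 20 near-circular seminiferous tubule cross-sections from three slides (lower, middle, upper testis). n = 6; mean ± SD.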

[2] = test system: streptozotocin-induced diabetic male rats; test: Mating test; type: in vivo, albino rats; conditions: 5 mg kg^−1 b.w
Summary of the method: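 In week 8, each treated diabetic male was housed 5 days with two virgin females. Daily vaginal smears checked for sperm. Sperm-positive females were kept 10 days, then euthanised (diethyl ether overdose) to count fetuses and corpora lutea. Mating success = females mated / females paired; male fertility = fetuses / corpora lutea.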

[3] = test system: streptozotocin-induced diabetic male rats; test: Epididymal sperm characteristics; type: in vivo, albino rats; conditions: 5 mg kg^−1 b.w, 9 weeks
Summary of the method: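 After 9 weeks' oral dosing of STZ-diabetic rats, cauda epididymal semen was diluted with normal saline in a red-cell pipette (0.5 to 101 mark). Count in Neubauer chamber at ×40, expressed as million cells per mL. Viability by eosin–nigrosin mixed 1:1 for 5 min, ~200 cells scored; unstained cells counted as live. Smears air-dried for morphology; n = 6.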

[4] = test system: streptozotocin-induced diabetic male rats; test: Serum biochemical estimation in diabetic rats; type: in vivo, albino rats; conditions: for Fasting plasma glucose / Fasting plasma glucose % reduced / Serum insulin / Serum insulin % increased: 5 mg kg^−1 b.w
Summary of the method: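 STZ-diabetic male rats (55 mg kg−1 ip; FPG >250 mg dL−1) dosed orally 9 weeks in 0.5% Na-CMC; n = 6. Fasting retro-orbital blood taken under diethyl ether at weeks 0, 5, 9; serum spun 3500 rpm, 15 min. FPG by glucometer; ALT, AST, ALP, creatinine by commercial kits. Mean ± SD; one-way ANOVA with Tukey test.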

[5] = test system: streptozotocin-induced diabetic male rats; test: Body weight and relative reproductive organ weight in diabetic rats; type: in vivo, albino rats; conditions: 5 mg kg^−1 b.w
Summary of the method: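 Male albino rats (190–200 g), fasted overnight, given STZ 55 mg kg−1 ip with 5% glucose to drink; FPG >250 mg dL−1 at 72 h defined diabetes. Body weight recorded weeks 0, 5, 9. Organs weighed post-mortem; relative weight = organ/body weight × 100.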

[6] = test system: streptozotocin-induced diabetic male rats; test: Copulatory; type: in vivo, albino rats; conditions: 5 mg kg^−1 b.w; day 63
Summary of the method: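 STZ-diabetic males dosed orally for 9 weeks; tested on day 63. Females were ovariectomized and primed sc with 3-benzoyloxy-17b-estrol 48 h before and progesterone 500 μg 4 h before testing. Males adapted 10 min under dim red light, then paired 1:1. Mount, intromission and ejaculation latencies/frequencies and post-ejaculatory interval recorded; n = 6.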

[7] = ABTS^+· radical scavenging assay; type: biochemical; conditions: read-out: IC50 against ABTS^+· free radical
Summary of the method: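 Radical-scavenging assay: test compound at 25–100 μg mL−1 mixed with ABTS+· solution and incubated 37 °C, 6 min. Absorbance read at 750 nm against blank. Ascorbic acid was the standard. Triplicate runs; IC50 reported.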

[8] = 9 weeks treatment, vs diabetic control

## CCCc1nn(C)c2c(=O)[nH]c(-c3cc(S(=O)(=O)N4CCN(C)CC4)ccc3OCC)nc12 [Sildenafil citrate]
Human PDE5A
  inhibition at 2.5 µg/mL: 48.1 ± 1.48%
  inhibition at 5 µg/mL: 67.8 ± 1.21%
  inhibition at 7.5 µg/mL: 84.1 ± 0.86%
  inhibition at 10 µg/mL: 97.3 ± 1.64%
[1]; 5 mg kg^−1 b.w
  Height of seminiferous epithelium: 70.60 ± 3.10^z μm
  Mean seminiferous tubule diameter: 217.00 ± 15.14^y μm
[1]; 5 mg kg^−1 b.w, range 1–10
  Mean Johnson's score: 9.30 ± 0.48^z
[1]; oral treatment
  Testicular histology (H&E): marked development in the testicular structure
[2]
  Male fertility: 83.85 ± 3.98^z %
  Mating success: 83.34%
  No. of corpora lutea/rat: 12.40 ± 0.52
  No. of fetuses/rat: 10.40 ± 0.70^z
[2]; of 12 females paired
  No. of females mated: 10
  No. of females pregnant: 10
[3]
  Detached head from sperm: 9.67 ± 2.73^z %
  Sperm abnormalities: 9.83 ± 0.75^ay %
  Sperm count: 56.69 ± 1.37 million cells per mL
  Sperm count % reduced: 24.24 ± 3.66%
  Sperm motility: 68.67 ± 3.14^by %
  Sperm viability: 68.17 ± 2.56^cz %
[4]; 9 weeks
  Fasting plasma glucose: 190.67 ± 5.79 mg/dL
  Fasting plasma glucose % reduced: 45.28 ± 2.37%
  Serum insulin: 6.82 ± 0.14 mIU L^−1
  Serum insulin % increased: 99.58 ± 9.18%
[4]; 0 week
  Fasting plasma glucose: 348.67 ± 6.80^c mg dL^−1
  Serum insulin: 3.43 ± 021^c mIU L^−1
[4]; 5 weeks
  Fasting plasma glucose: 219.17 ± 5.38 mg/dL
  Fasting plasma glucose % reduced: 37.12 ± 2.15%
  Serum insulin: 6.00 ± 0.29 mIU L^−1
  Serum insulin % increased: 75.37 ± 3.54%
[4]; [8]
  Creatinine (Cr) level: remarkable reduction
  Total bilirubin (TBIL) level: remarkable reduction
  Total protein (TP) level: significant recovery
  Urea (U) level: remarkable reduction
[5]; 9 weeks
  Body weight: 179.50 ± 5.05 g
  Body weight % changed: −10.32 ± 3.18%
[5]; 0 week
  Body weight: 200.33 ± 6.68 g
[5]; 5 weeks
  Body weight: 170.83 ± 6.79 g
  Body weight % changed: −14.69 ± 3.27%
[6]
  Ejaculatory latency: 948.83 ± 32.29^a sec
  Intromission frequency: 8.20 ± 0.55^by no.
  Intromission latency: 805.33 ± 23.84^bx sec
  Mount frequency: 578.50 ± 38.01^cy sec
  Mount latency: 539.67 ± 27.06^x sec
  Post ejaculatory interval: 1311.67 ± 95.19 s

## O=C1O[C@H]([C@@H](O)CO)C(O)=C1O [ascorbic acid]
[7]
  IC50: 169 ± 12.9 µM
